Measured values collected from several papers.
Observed: metabolic stability
Species: mouse
Matrix: liver microsomes

CONC(=O)c1cccc2c1cc(C)n2-c1nc2c(c(NCc3ccccc3)n1)CCCN2  microsomal CLint (1 µM, pH 7.4): 619 µL/min/mg
Cc1cc(N2C(=O)NC(C)(C)C2=O)cc(C(F)(F)F)n1  microsomal CLint: 19 µL/min/mg
O=C(O)Cc1ccccc1Nc1c(Cl)cccc1Cl  microsomal CLint: 31.2 µL/min/mg
O=c1c2c([nH]c3c(Oc4ccc(OC(F)(F)F)cc4)cccc13)CCCC2  microsomal CLint (1 µM, pH 7.4): 8.33 µL/min/mg
CC1(C)NC(=O)N(c2ccc(F)c(Br)c2)C1=O  microsomal CLint: 8 µL/min/mg
CC(C)n1ncc2c(C(=O)NCC3(F)CNC3)cc(C3CC3)nc21  microsomal CLint: 19.8 µL/min/mg
CC1(C)NC(=O)N(c2cc(C(F)(F)F)c(F)cc2C#N)C1=O  microsomal CLint: < 7 µL/min/mg
CCN(CC)CCNC(=O)c1c(C)[nH]c(/C=C2\C(=O)Nc3ccc(F)cc32)c1C  microsomal CLint: 41 µL/min/mg
O=c1c2c([nH]c3cc(OCc4ccc(OC(F)(F)F)cc4)ccc13)CCCC2  microsomal CLint (1 µM, pH 7.4): 19.7 µL/min/mg
Cc1[nH]c(C)c(S(=O)(=O)Nc2ccc(C(F)(F)F)c(Cl)c2Cl)c1C(=O)N1CCC(F)(F)C1  microsomal CLint: 15.7 µL/min/mg
CCN(CC)CCOc1ccc2c(=O)c3c([nH]c2c1)CCCC3  microsomal CLint (1 µM, pH 7.4): 17.7 µL/min/mg
CC1(C)NC(=O)N(c2ccc(F)c(CC(F)(F)F)c2)C1=O  microsomal CLint: < 7 µL/min/mg
CC(C)n1ncc2c(C(=O)NC(C)(C)CN)cc(C3CC3)nc21  microsomal CLint: 19.1 µL/min/mg
O=c1c2c([nH]c3cc(OC(F)(F)F)ccc13)CCCC2  microsomal CLint (1 µM, pH 7.4): 139 µL/min/mg
CC(C)n1ncc2c(C(=O)NCC(C)(C)N(C)C)cc(C3CC3)nc21  microsomal CLint: 30.4 µL/min/mg
CCN(CC)CCCOc1ccc2c(=O)c3c([nH]c2c1)CCCC3  microsomal CLint (1 µM, pH 7.4): 7.94 µL/min/mg
CC1(C)NC(=O)N(c2cccc(C(F)(F)F)n2)C1=O  microsomal CLint: < 7 µL/min/mg
CC(C)(C)OC(=O)N1CCC(Oc2ccc3c(=O)c4c(F)cc(Cl)cc4[nH]c3c2)CC1  microsomal CLint (1 µM, pH 7.4): 12.5 µL/min/mg
Cc1[nH]c(C)c(S(=O)(=O)Nc2ccc(C(F)(F)F)c(Cl)c2)c1C(=O)N(C)C  microsomal CLint: 179 µL/min/mg
